From ChEMBL document CHEMBL4715907, “Cytoprotective activities of kinetin purine isosteres” (Bioorg Med Chem, 2021)
Active and inactive are the calls of the source. The calls are words filed in the database; no cut-off is given here.

What was measured:
GM04663 = experiment: Cytoprotective activity in human GM04663 cells assessed as aberrant splicing of ELP1 mRNA expression at 50 uM incubated for 24 hrs by RT-PCR anlaysis; assay type: functional, cell-based
Outline: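 GM04663 patient fibroblasts, about 500,000 per 10 cm dish in DMEM with 10% FBS, were grown overnight and then treated 24 h at 50 µM, with DMSO vehicle. Total RNA was extracted with Trizol and reverse-transcribed. ELP1 nt 2194–2593 (NM_003640.5) was amplified over 34 cycles with 63.8 °C annealing. Wild-type and aberrant transcripts were quantified by peak area against DNA standards of known size and concentration.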

[1] = Apparent permeability of compound in MDCK-MDR1 cells; assay type: ADME, cell-based, Canis lupus familiaris; conditions: dog
Outline: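 MDCK-MDR1 cells formed monolayers on 1 µm pore Transwell filters, used only if intact by Lucifer Yellow rejection. Cells were washed with HBSS and pre-equilibrated at pH 7.4 for 1 h, then exposed to 10 µM compound in HBSS pH 7.4 for 1 h, apical-to-basal and basal-to-apical. Donor and acceptor were quantified by RapidFire MS/MS (MRM). Papp = (dQ/dt)/(C0 × A), duplicates.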

[2] = Apparent permeability of compound in human Caco2 cells; assay type: ADME, cell-based; conditions: Caco-2
[3] = Stability in human liver microsomes assessed as parent compound remaining at 2 uM measured up to 60 mins by RF-MS analysis; assay type: ADME, Microsome; conditions: read-out: Stabilty
[4] = Protein binding in human plasma at 10 uM after 4 hrs by RF-MS analysis; assay type: ADME, cell-free; conditions: read-out: PPB (converted)
[5] = Stability in human plasma assessed as parent compound remaining at 2 uM measured up to 120 mins by RF-MS analysis; assay type: ADME, cell-free; conditions: read-out: Stabilty
[6] = biological target: T1, Frataxin, mitochondrial (Homo sapiens) (UniProt Q16595); experiment: Inhibition of His6-tagged-thrombin cleavage site-fused FXN (79 to 207 residues) (unknown origin) assessed as increase in Fe-S cluster biosynthesis at 30 to 500 uM by UV-visible spectroscopy relative to control; conditions: dose 30-500 µM
T1 sequence (whole entry): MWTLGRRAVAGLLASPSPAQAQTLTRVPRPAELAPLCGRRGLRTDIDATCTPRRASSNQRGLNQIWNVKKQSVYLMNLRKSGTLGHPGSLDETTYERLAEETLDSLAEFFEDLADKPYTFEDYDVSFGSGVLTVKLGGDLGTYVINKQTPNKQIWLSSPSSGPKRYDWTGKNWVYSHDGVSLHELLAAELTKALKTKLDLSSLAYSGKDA
Outline: (§1)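 Mouse ISC machinery reconstituted in vitro from purified proteins under anaerobic conditions. Buffer was 50 mM Tris, 150 mM NaCl, pH 8, with 50 µM apo-ISCU loaded with one equivalent Fe2+, 5 µM NFS1-ISD11-ACP, 5 µM FDX2, 2 µM FDXR and 100 µM NADPH. Compounds in DMSO were tested at 30, 50, 100, 200 and 500; DMSO was equalized. 5 µM FXN served as positive control. Run in triplicate.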

GM04078 [7] = experiment: Cytoprotective activity against BSO-induced toxicity in human GM04078 cells assessed as increase in cell viability at 10 to 50 uM preincubated for 24 hrs followed by BSO-stimulation and […] by resazurin fluorescence based assay; assay type: functional; conditions: dose 10-50 µM
GM04078 [8] = experiment: Cytoprotective activity against BSO-induced toxicity in human GM04078 cells assessed as restoring GSH level […] by confocal microscopic method; assay type: functional, cell-based; conditions: time 32.0 hrs
SH-SY5Y [9] = experiment: Cytoprotective activity against glutamate-induced human ATRA-differentiated SH-SY5Y cells assessed as reduction in oxidative stress […] by dihydroethidium staining based assay; assay type: functional, cell-based; conditions: dose 0.1-10 µM
GM04078 [10] = experiment: Cytoprotective activity against BSO-induced toxicity in human GM04078 cells assessed as restoring FXN protein expression at 10 to 50 uM after 48 hrs by immunodetection assay; assay type: functional, cell-based; conditions: dose 10-50 µM
Outline: (§2)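 GM04078 cells (about 1.4 million per 10 cm dish, DMEM with 10% FBS) were treated 24 h after seeding at 10 and 50 µM and harvested after 48 h. Lysates in Laemmli buffer were normalized by Bradford, 25–40 µg run on 12.5% SDS-PAGE and transferred to PVDF. Blots were probed with anti-frataxin mouse antibody (18A5DB1), actin as loading control, HRP secondary and ECL.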

GM04078 [11] = experiment: Cytoprotective activity against BSO-induced toxicity in human GM04078 cells assessed as increase in cell viability preincubated for 24 hrs followed by BSO-stimulation and […] by resazurin fluorescence based assay; assay type: functional
SH-SY5Y [12] = experiment: Cytoprotective activity against glutamate-induced ATRA-differentiated human SH-SY5Y cells assessed as reduction in cell death at 10 uM after 24 hrs by propidium iodide staining based assay relative to control; assay type: functional; design: scale not given: the % may be the effect or the level left
Outline: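 SH-SY5Y cells (20,000/well) differentiated 48 h with 10 µM ATRA in DMEM/F12 with 1% FBS. Medium replaced by fresh DMEM/F12 with 1% FBS containing test compound at 0.1, 1 or 10 µM; DMSO vehicle as negative control. Cells exposed immediately to 160 mM glutamate for 24 h. Dead cells stained with propidium iodide (1 µg/mL final, 15 min, rt); fluorescence read at ex 535/em 617 nm.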

SH-SY5Y [13] = experiment: Cytoprotective activity against glutamate-induced human ATRA-differentiated SH-SY5Y cells from ECACC assessed as reduction in oxidative stress at 10 uM after 24 hrs by dihydroethidium staining based assay; assay type: functional, cell-based
GM04078 [14] = experiment: Cytoprotective activity against BSO-induced toxicity in human GM04078 cells assessed as restoring FXN protein expression at 10 to 50 uM after 48 hrs by Western blot analysis; assay type: functional, cell-based; conditions: dose 10-50 µM; outline: as §2
[15] = Drug degradation in human liver microsomes at 2 uM measured up to 60 mins by RF-MS analysis; assay type: ADME, Tissue, Microsome; conditions: read-out: Drug degradation
[16] = biological target: T1, Frataxin, mitochondrial (Homo sapiens); experiment: Activation of His6-tagged-thrombin cleavage site-fused FXN (79 to 207 residues) (unknown origin) assessed as increase in Fe-S cluster biosynthesis at 30 to 500 uM by UV-visible spectroscopy relative to control; conditions: dose 30-500 µM; outline: as §1

Row | Papp [1] [×10⁻⁶ cm/s] | Papp [2] [×10⁻⁶ cm/s] | remaining at 1 h, 2 µM [3] [%] | fraction unbound at 4 h, 10 µM [4] | remaining at 2 h, 2 µM [5] [%] | SMILES | Activity (GM04663) | further results
1 | 16.3 | 7.6 | 78 | 0.871 | 83 | c1coc(CNc2ncnc3cn[nH]c23)c1 | inactive | –
2 | 16.3 | 7.6 | 78 | 0.871 | 83 | Clc1cc(NCc2ccco2)c2nc[nH]c2n1 | – | –
3 | 16.3 | 7.6 | 78 | 0.871 | 83 | c1coc(CNc2ncnc3[nH]ccc23)c1 | Active | –
4 | 16.3 | 7.6 | 78 | 0.871 | 83 | c1coc(CNc2ncnc3ccsc23)c1 | Active | metabolised at 1 h, 2 µM [15]: > 50%
5 | 16.3 | 7.6 | 78 | 0.871 | 83 | Clc1nc(NCc2ccco2)c2cc[nH]c2n1 | Active | –
6 | – | – | – | – | – | CN(Cc1ccco1)c1ncnc2c1cnn2C | inactive | –
7 | 16.3 | 7.6 | 78 | 0.871 | 83 | c1coc(CNc2ccnc3[nH]cnc23)c1 | – | –
8 | – | – | – | – | – | Cc1ccc(C(C)Nc2ncnc3c2cnn3C)o1 (configuration not stated) | inactive | –
9 | 16.3 | 7.6 | 78 | 0.871 | 83 | Clc1nc(NCc2ccco2)c2[nH]cnc2n1 | – | –
10 | 16.3 | 7.6 | 78 | 0.871 | 83 | c1coc(CNc2ncnc3occc23)c1 | Active | –
11 | 16.3 | 7.6 | 78 | 0.871 | 83 | c1coc(CNc2nccc3[nH]cnc23)c1 | – | Activity (GM04078 [11]): Dose-dependent effect; Activity [16]: 0.5%
12 | 16.3 | 7.6 | 78 | 0.871 | 83 | c1coc(CNc2ccnc3ccnn23)c1 | – | –
13 | 16.3 | 7.6 | 78 | 0.871 | 83 | c1coc(CNc2ncnc3sccc23)c1 | Active | –
14 | – | – | – | – | – | Cc1ccc(CN(C)c2ncnc3c2cnn3C)o1 | inactive | –
15 | 16.3 | 7.6 | 78 | 0.871 | 83 | c1coc(CNc2ncnc3[nH]nnc23)c1 | inactive | –
16 | 16.3 | 7.6 | 78 | 0.871 | 83 | Cl.c1coc(CNc2ncnc3ccccc23)c1 | Active | –
17 | – | – | – | – | – | Cc1ccc(CNc2ncnc3[nH]ncc23)o1 | inactive | –
18 | 16.3 | 7.6 | 78 | 0.871 | 83 | c1coc(CNc2ncnc3cc[nH]c23)c1 | Active | –

Row | SMILES | Papp [1] [×10⁻⁶ cm/s] | Papp [2] [×10⁻⁶ cm/s] | remaining at 1 h, 2 µM [3] [%] | fraction unbound at 4 h, 10 µM [4] | remaining at 2 h, 2 µM [5] [%] | Activity (GM04663) | further results
19 | Clc1cc2[nH]cnc2c(NCc2ccco2)n1 | 16.3 | 7.6 | 78 | 0.871 | 83 | – | inhibition [6]: Active; Activity (GM04078 [7]): Active; Activity (GM04078 [8]): inactive; Activity (SH-SY5Y [9]): Dose-dependent effect; Activity (GM04078 [10]): inactive; Activity (GM04078 [11]): Dose-dependent effect; Activity (SH-SY5Y [12]): 10%; Activity (SH-SY5Y [13]): Active; Activity (GM04078 [14]): inactive
20 | c1coc(CNc2ncnc3[nH]cnc23)c1 [KINETIN] | 16.3 | 7.6 | 78 | 0.871 | 83 | – | –
21 | Clc1nc(NCc2ccco2)c2[nH]ccc2n1 | 16.3 | 7.6 | 78 | 0.871 | 83 | Active | Activity (SH-SY5Y [9]): Dose-dependent effect; Activity (SH-SY5Y [12]): 10%
22 | Cc1oc2ncnc(NCc3ccco3)c2c1C | 16.3 | 7.6 | 78 | 0.871 | 83 | Active | Activity (SH-SY5Y [9]): Dose-dependent effect; Activity (SH-SY5Y [12]): 10%; metabolised at 1 h, 2 µM [15]: > 50%
